Results: ChEMBL document CHEMBL1629601, “In vitro susceptibility of field isolates of Leishmania donovani to Miltefosine and amphotericin B: correlation with sodium antimony gluconate susceptibility and implications for treatment in areas of endemicity” (2009)
Converted amounts (≈) assume the structure as drawn.

Columns and labels:
Format in all cases: functional
[1] = tested on: Leishmania donovani; experiment: Decrease in LdMT gene expression in Leishmania donovani K59M20 by RT-PCR method
Outline: (§1)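 MIL-resistant M20 parasites were generated by raising the MIL concentration stepwise up to 20 μg/ml. LdMT or LdRos3 expression was quantified by real-time RT-PCR (SYBR green, 2−ΔΔCt method) and reported as an expression index, the ratio to the standard strain LdAG83. A decrease is relative to LdAG83. Values are means of three independent experiments.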

[2] = tested on: Leishmania donovani; experiment: Antimicrobial activity against Leishmania donovani K435 amastigote; conditions: read-out: ED50 (the source's name)
[3] = tested on: Leishmania donovani; experiment: Antimicrobial activity against Leishmania donovani K133 amastigote; conditions: read-out: ED50 (the source's name)
[4] = tested on: Leishmania donovani; experiment: Decrease in LdRoS3 gene expression in Leishmania donovani K439 by RT-PCR method
Outline: (§2)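 VL field isolates of L. donovani. Transcript levels of LdMT or LdRos3 were measured by real-time RT-PCR with SYBR green and analysed by the 2−ΔΔCt method. The expression index is the ratio of gene expression to that of the standard L. donovani strain LdAG83, and a decrease is relative to LdAG83. Values are means of three independent experiments.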

[5] = tested on: Leishmania donovani; experiment: Antimicrobial activity against Leishmania donovani K132 promastigote; conditions: read-out: ED50 (the source's name)
[6] = tested on: Leishmania donovani; experiment: Antimicrobial activity against Leishmania donovani K516 amastigote; conditions: read-out: ED50 (the source's name)
[7] = tested on: Leishmania donovani; experiment: Decrease in LdRoS3 gene expression in Leishmania donovani K516 by RT-PCR method; outline: as §2
[8] = tested on: Leishmania donovani; experiment: Antimicrobial activity against Leishmania donovani K417M20 amastigote; conditions: read-out: ED50 (the source's name)
[9] = tested on: Leishmania donovani; experiment: Antimicrobial activity against Leishmania donovani K429 amastigote; conditions: read-out: ED50 (the source's name)
[10] = tested on: Leishmania donovani; experiment: Antimicrobial activity against Leishmania donovani K216 promastigote; conditions: read-out: ED50 (the source's name)
[11] = tested on: Leishmania donovani; experiment: Decrease in LdRoS3 gene expression in Leishmania donovani K59M20 by RT-PCR method; outline: as §1
[12] = tested on: Leishmania donovani; experiment: Antimicrobial activity against Leishmania donovani K417M20 promastigote; conditions: read-out: ED50 (the source's name)
[13] = tested on: Leishmania donovani; experiment: Antimicrobial activity against Leishmania donovani K481 amastigote; conditions: read-out: ED50 (the source's name)
[14] = tested on: Leishmania donovani; experiment: Decrease in LdMT gene expression in Leishmania donovani K149 by RT-PCR method
Outline: (§3)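 LdMT transcript levels were measured by real-time RT-PCR with SYBR green and analysed by the 2−ΔΔCt method. They are expressed as an expression index, the ratio relative to reference strain LdAG83, and are the mean of three independent experiments.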

[15] = tested on: Leishmania donovani; experiment: Decrease in LdRoS3 gene expression in Leishmania donovani K135 by RT-PCR method; outline: as §2
[16] = tested on: Leishmania donovani; experiment: Decrease in LdMT gene expression in Leishmania donovani K111 by RT-PCR method; outline: as §3
[17] = tested on: Leishmania donovani; experiment: Antimicrobial activity against Leishmania donovani K111 amastigote; conditions: read-out: ED50 (the source's name)
[18] = tested on: Leishmania donovani; experiment: Decrease in LdMT gene expression in Leishmania donovani K59 by RT-PCR method; outline: as §2
[19] = tested on: Leishmania donovani; experiment: Decrease in LdRoS3 gene expression in Leishmania donovani K251 by RT-PCR method; outline: as §2
[20] = tested on: Leishmania donovani; experiment: Antimicrobial activity against Leishmania donovani K498 promastigote; conditions: read-out: ED50 (the source's name)
[21] = tested on: Leishmania donovani; experiment: Antimicrobial activity against Leishmania donovani K509 amastigote; conditions: read-out: ED50 (the source's name)
[22] = tested on: Leishmania donovani; experiment: Antimicrobial activity against Leishmania donovani K80 amastigote; conditions: read-out: ED50 (the source's name)
[23] = tested on: Leishmania donovani; experiment: Decrease in LdMT gene expression in Leishmania donovani K417M20 by RT-PCR method; outline: as §1
[24] = tested on: Leishmania donovani; experiment: Antimicrobial activity against Leishmania donovani K439 amastigote; conditions: read-out: ED50 (the source's name)
[25] = tested on: Leishmania donovani; experiment: Antimicrobial activity against Leishmania donovani K149 amastigote; conditions: read-out: ED50 (the source's name)
[26] = tested on: Leishmania donovani; experiment: Decrease in LdRoS3 gene expression in Leishmania donovani K132 by RT-PCR method; outline: as §2
[27] = tested on: Leishmania donovani; experiment: Antimicrobial activity against Leishmania donovani K509 promastigote; conditions: read-out: ED50 (the source's name)
[28] = tested on: Leishmania donovani; experiment: Antimicrobial activity against Leishmania donovani K429 promastigote; conditions: read-out: ED50 (the source's name)
[29] = tested on: Leishmania donovani; experiment: Decrease in LdRoS3 gene expression in Leishmania donovani K80 by RT-PCR method; outline: as §2
[30] = tested on: Leishmania donovani; experiment: Decrease in LdMT gene expression in Leishmania donovani K439 by RT-PCR method; outline: as §2
[31] = tested on: Leishmania donovani; experiment: Antimicrobial activity against Leishmania donovani K135 promastigote; conditions: read-out: ED50 (the source's name)
[32] = tested on: Leishmania donovani; experiment: Decrease in LdMT gene expression in Leishmania donovani K251 by RT-PCR method; outline: as §2
[33] = tested on: Leishmania donovani; experiment: Antimicrobial activity against Leishmania donovani K439 promastigote; conditions: read-out: ED50 (the source's name)
[34] = tested on: Leishmania donovani; experiment: Decrease in LdMT gene expression in Leishmania donovani K498 by RT-PCR method; outline: as §2
[35] = tested on: Leishmania donovani; experiment: Antimicrobial activity against Leishmania donovani K417 amastigote; conditions: read-out: ED50 (the source's name)
[36] = tested on: Leishmania donovani; experiment: Antimicrobial activity against Leishmania donovani K417 promastigote; conditions: read-out: ED50 (the source's name)
[37] = tested on: Leishmania donovani; experiment: Decrease in LdMT gene expression in Leishmania donovani K80 by RT-PCR method; outline: as §2
[38] = tested on: Leishmania donovani; experiment: Decrease in LdMT gene expression in Leishmania donovani K417 by RT-PCR method; outline: as §2
[39] = tested on: Leishmania donovani; experiment: Decrease in LdRoS3 gene expression in Leishmania donovani K192 by RT-PCR method; outline: as §2
[40] = tested on: Leishmania donovani; experiment: Antimicrobial activity against Leishmania donovani K498 amastigote; conditions: read-out: ED50 (the source's name)
[41] = tested on: Leishmania donovani; experiment: Antimicrobial activity against Leishmania donovani K132 amastigote; conditions: read-out: ED50 (the source's name)

EC50 [2]: 1.08 µg/mL (≈ 2.65 µM)
EC50 [3]: 0.93 µg/mL (≈ 2.28 µM)
EC50 [5]: 0.53 µg/mL (≈ 1.3 µM)
EC50 [6]: 2.02 µg/mL (≈ 4.96 µM)
EC50 [8]: > 15 µg/mL
EC50 [9]: 1.24 µg/mL (≈ 3.04 µM)
EC50 [10]: 0.76 µg/mL (≈ 1.86 µM)
EC50 [12]: > 15 µg/mL
EC50 [13]: 2.32 µg/mL (≈ 5.69 µM)
EC50 [17]: 0.85 µg/mL (≈ 2.09 µM)
EC50 [20]: 1.32 µg/mL (≈ 3.24 µM)
EC50 [21]: 2.16 µg/mL (≈ 5.3 µM)
EC50 [22]: 1.32 µg/mL (≈ 3.24 µM)
EC50 [24]: 1.07 µg/mL (≈ 2.63 µM)
EC50 [25]: 1.57 µg/mL (≈ 3.85 µM)
EC50 [27]: 1.94 µg/mL (≈ 4.76 µM)
EC50 [28]: 1.26 µg/mL (≈ 3.09 µM)
EC50 [31]: 0.86 µg/mL (≈ 2.11 µM)
EC50 [33]: 0.87 µg/mL (≈ 2.13 µM)
EC50 [35]: 1.9 µg/mL (≈ 4.66 µM)
EC50 [36]: 1.72 µg/mL (≈ 4.22 µM)
EC50 [40]: 1.65 µg/mL (≈ 4.05 µM)
EC50 [41]: 0.48 µg/mL (≈ 1.18 µM)
Compound: CCCCCCCCCCCCCCCCOP(=O)([O-])OCC[N+](C)(C)C [MILTEFOSINE]
fold change (FC) [1]: 13.33
fold change (FC) [4]: 3.12
fold change (FC) [7]: 83.33
fold change (FC) [11]: 100
fold change (FC) [14]: 1.08
fold change (FC) [15]: 1.67
fold change (FC) [16]: 3.4
fold change (FC) [18]: 2.84
fold change (FC) [19]: 52.63
fold change (FC) [23]: 11.3
fold change (FC) [26]: 55.55
fold change (FC) [29]: 1.71
fold change (FC) [30]: 4.76
fold change (FC) [32]: 7.68
fold change (FC) [34]: 1.38
fold change (FC) [37]: 1.24
fold change (FC) [38]: 1.88
fold change (FC) [39]: 1.9
